Assay results as given in paper PMC11359639 (ACS Omega, 2024).
“Also recorded” adds a separate entry of the source.

What was measured:
IL-6 [1] = assay: IL-6 level in supernatant of LPS-induced RAW264.7 cells; format: cell-based; conditions: RAW264.7 cells supernatant, LPS 1 μg/mL, 1 μM, 48 h
Method in brief: (§1)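 RAW264.7 cells were allowed to attach, then the medium was replaced with 1 μg/mL LPS plus test compound at final concentrations of 1, 10 and 100 μM, with DMSO used for solubilisation where needed. […] After 48 h culture, the supernatant was assayed for IL-1β, IL-6 and TNF-α. Values are means of three independent experiments, mean ± SD, compared by one-way ANOVA.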

TNF-α [2] = assay: TNF-α level in supernatant of LPS-induced RAW264.7 cells; format: cell-based; conditions: RAW264.7 cells supernatant, LPS 1 μg/mL, 1 μM, 48 h
Method in brief: as §1

IL-1β = IL-1β level in supernatant of LPS-induced RAW264.7 cells; format: cell-based; conditions: RAW264.7 cells supernatant, LPS 1 μg/mL, 1 μM, 48 h
Method in brief: as §1

TNF-α [3] = assay: Rat CIA model, serum TNF-α concentration; format: in vivo; conditions: CIA rats, 50 and 100 (mg/kg)/day oral, compared with model group
NF-κB [4] = assay: NF-κB mRNA expression in RAW264.7 cells by RT-PCR; format: cell-based; conditions: LPS-induced RAW264.7 cells, 1 μM, 24 h, vs model group
TNF-α [5] = assay: TNF-α protein expression in RAW264.7 cells by immunofluorescence; format: cell-based; conditions: LPS-induced RAW264.7 cells, 1 μM, 24 h, vs model group
Method in brief: (§2)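 They were PBS-washed, fixed in 4% fixative for 45 min, permeabilised with 0.25% Triton for 15 min and blocked with 5% BSA for 10 min. Staining used rabbit anti-mouse TLR4 or TNF-α (1:100, 4 °C overnight), FITC anti-rabbit (1:400, 37 °C, 30 min) and DAPI. Mean cell fluorescence was read by confocal microscopy.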

NF-κB [6] = assay: NF-κB protein expression in RAW264.7 cells by Western blot; format: cell-based; conditions: LPS-induced RAW264.7 cells, 1 μM, 24 h, vs model group
TLR4 [7] = assay: TLR4 protein expression in RAW264.7 cells by Western blot; format: cell-based; conditions: LPS-induced RAW264.7 cells, 1 μM, 24 h, vs model group
Method in brief: (§3)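 Lysis was in RIPA containing 1% PMSF on ice for 3–4 h, followed by centrifugation at 12000 rpm for 15 min. Supernatants were stored at −80 °C, and TLR4 and TNF-α protein were detected by Western blot.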

TNF-α [8] = assay: TNF-α mRNA expression in RAW264.7 cells by RT-PCR; format: cell-based; conditions: LPS-induced RAW264.7 cells, 1 μM, 24 h, vs model group
TLR4 [9] = assay: TLR4 protein expression in RAW264.7 cells by immunofluorescence; format: cell-based; conditions: LPS-induced RAW264.7 cells, 1 μM, 24 h, vs model group
Method in brief: as §2

NF-κB [10] = assay: NF-κB protein expression in RAW264.7 cells by immunofluorescence; format: cell-based; conditions: LPS-induced RAW264.7 cells, 1 μM, 24 h, vs model group
[11] = tested on: CIA (collagen-induced arthritis) model; assay: Rat CIA; format: in vivo; conditions: for paw volume of rats: CIA rats, 15 days
IL-6 [12] = assay: Rat CIA model, serum IL-6 concentration; format: in vivo; conditions: CIA rats, 50 and 100 (mg/kg)/day oral, compared with model group
TNF-α [13] = assay: TNF-α protein expression in RAW264.7 cells by Western blot; format: cell-based; conditions: LPS-induced RAW264.7 cells, 1 μM, 24 h, vs model group
Method in brief: as §3

TLR4 [14] = assay: TLR4 mRNA expression in RAW264.7 cells by RT-PCR; format: cell-based; conditions: LPS-induced RAW264.7 cells, 1 μM, 24 h, vs model group
[15] = Pharmacokinetics in Sprague-Dawley rats; format: in vivo, rat; conditions: for maximum concentration: SD rats; for half-life: male, Sprague-Dawley, rat, plasma
Method in brief: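 Male SD rats (6–8 weeks) received test compound in 10% DMSO + 10% Solutol HS15 + 80% (20% HP-β-CD saline), either 20 mg/kg via foot dorsal vein or 100 mg/kg by oral gavage. Samples were kept on wet ice and spun at 2000g for 5 min at 4 °C within 15 min. Plasma was analysed by LC-MS/MS.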

## CC(=O)CC(=O)C1CCCC1=O (stereo not drawn) [Compound 3a, 1-(2-Oxocyclopentyl)butane-1,3-dione]
IL-6 [1]
  Inflammatory factor IL-6: 196.2 ± 14.3 pg/L
TNF-α [2]
  Inflammatory factor TNF-α: 520.6 ± 54.6 pg/L
IL-1β
  Inflammatory factor IL-1β: 512.0 ± 85.0 pg/L

## COC(=O)C1CCC(C(=O)CC(C)=O)C1=O (stereo not drawn) [Compound 3g, Methyl 2-oxo-3-(3-oxobutanoyl)cyclopentane-1-carboxylate]
IL-6 [1]
  Inflammatory factor IL-6: 170.3 ± 25.3 pg/L
TNF-α [2]
  Inflammatory factor TNF-α: 339.8 ± 49.2 pg/L
IL-1β
  Inflammatory factor IL-1β: 408.2 ± 69.1 pg/L

## CCOC(=O)C1CCC(C(=O)CC(C)=O)C1=O (stereo not drawn) [Compound 3h, Ethyl 2-oxo-3-(3-oxobutanoyl)cyclopentane-1-carboxylate]
IL-6 [1]
  Inflammatory factor IL-6: 197.4 ± 21.3 pg/L
TNF-α [2]
  Inflammatory factor TNF-α: 524.7 ± 48.5 pg/L
IL-1β
  Inflammatory factor IL-1β: 506.0 ± 65.1 pg/L

## CC(=O)CC(=O)C1CCC(C(C)=O)C1=O (stereo not drawn) [Compound 3i, 1-(3-Acetyl-2-oxocyclopentyl)butane-1,3-dione]
IL-6 [1]
  Inflammatory factor IL-6: 205.2 ± 25.9 pg/L
TNF-α [2]
  Inflammatory factor TNF-α: 424.5 ± 87.6 pg/L
IL-1β
  Inflammatory factor IL-1β: 558.4 ± 66.9 pg/L

## CCCCCC1C(=O)C(C(=O)CC(C)=O)CC1CC(=O)OC (stereo not drawn) [Compound 3j, Methyl 2-(3-oxo-4-(3-oxobutanoyl)-2-pentylcyclopentyl)acetate]
IL-6 [1]
  Inflammatory factor IL-6: 163.8 ± 25.9 pg/L
TNF-α [2]
  Inflammatory factor TNF-α: 400.6 ± 60.2 pg/L
IL-1β
  Inflammatory factor IL-1β: 488.8 ± 66.1 pg/L

## CC(=O)CC(=O)C1CC(C)C(=O)C1=O (stereo not drawn) [Compound 3k, 3-Methyl-5-(3-oxobutanoyl) cyclopentane-1,2-dione]
TNF-α [3]
  serum TNF-α concentration: decreased significantly and reached the normal level
NF-κB [4]
  expression of NF-κB gene (RT-PCR): significant down-regulated
TNF-α [5]
  expression of TNF-α protein (immunofluorescence): significantly down-regulated
NF-κB [6]
  expression of NF-κB protein (Western blot): significantly down-regulated
TLR4 [7]
  expression of TLR4 protein (Western blot): significantly down-regulated
IL-6 [1]
  Inflammatory factor IL-6: 96.6 ± 9.8 pg/L
TNF-α [8]
  expression of TNF-α gene (RT-PCR): significant down-regulated
TLR4 [9]
  expression of TLR4 protein (immunofluorescence): significantly down-regulated
NF-κB [10]
  expression of NF-κB protein (immunofluorescence): significantly down-regulated
[11]; high dose 100 (mg/kg)/day oral
  paw volume of rats: basically unchanged
[11]; low dose 50 (mg/kg)/day oral
  paw volume of rats: basically unchanged
[11]; administered orally
  effect in collagen-induced arthritis model compared with methotrexate: effects similar to those of methotrexate; also recorded: effect similar to that of the positive control group methotrexate
IL-6 [12]
  serum IL-6 concentration: decreased significantly and reached the normal level
TNF-α [2]
  Inflammatory factor TNF-α: 217.8 ± 20.3 pg/L
IL-1β
  Inflammatory factor IL-1β: 278.6 ± 58.1 pg/L
TNF-α [13]
  expression of TNF-α protein (Western blot): significantly down-regulated
TLR4 [14]
  expression of TLR4 gene (RT-PCR): significant down-regulated
[15]; intravenous dose 20 mg/kg
  maximum concentration: 1603 ng/mL
[15]; oral dose 100 mg/kg
  maximum concentration: 2014 ng/mL
[15]; iv, 20 mg/kg
  half-life: 30 to 60 min
[15]; po, 100 mg/kg
  half-life: 30 to 60 min

## CN(Cc1cnc2nc(N)nc(N)c2n1)c1ccc(C(=O)N[C@@H](CCC(=O)O)C(=O)O)cc1 [methotrexate, reference compound]
TNF-α [5]
  expression of TNF-α protein (immunofluorescence): significantly down-regulated
TLR4 [7]
  expression of TLR4 protein (Western blot): significantly down-regulated
IL-6 [1]
  Inflammatory factor IL-6: 114.1 ± 2.8 pg/L
TNF-α [8]
  expression of TNF-α gene (RT-PCR): significantly down-regulated
TLR4 [9]
  expression of TLR4 protein (immunofluorescence): significantly down-regulated
TNF-α [2]
  Inflammatory factor TNF-α: 236.8 ± 18.7 pg/L
IL-1β
  Inflammatory factor IL-1β: 337.6 ± 47.8 pg/L
TNF-α [13]
  expression of TNF-α protein (Western blot): significantly down-regulated
TLR4 [14]
  expression of TLR4 gene (RT-PCR): significantly down-regulated
